# An excerpt weighted towards active compounds, which were near 3.1% of everything screened.
# PRMT1 inh: blocks human protein arginine methyltransferase 1; Q99873; recombinant PRMT1, activity-based probe fluorescence polarization; inhibition, % at 2.79 µM; 370,000 tested, 1.3% active; AID 652257;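 active means inhibition above about 21% made by adding two undisclosed values, limit read from the data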
# Target sequence (Q99873 whole entry, looked up): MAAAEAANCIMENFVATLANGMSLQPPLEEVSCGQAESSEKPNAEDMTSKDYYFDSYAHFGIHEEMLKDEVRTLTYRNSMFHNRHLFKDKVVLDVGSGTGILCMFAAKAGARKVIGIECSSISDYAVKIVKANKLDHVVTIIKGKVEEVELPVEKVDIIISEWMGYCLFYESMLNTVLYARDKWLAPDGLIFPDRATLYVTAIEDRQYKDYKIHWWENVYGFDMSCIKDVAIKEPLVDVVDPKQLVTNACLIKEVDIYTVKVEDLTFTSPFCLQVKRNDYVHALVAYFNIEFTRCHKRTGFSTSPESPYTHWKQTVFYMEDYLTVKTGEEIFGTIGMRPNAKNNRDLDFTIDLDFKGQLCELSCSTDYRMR
# LEDGF integ inh: blocks HIV-1 LEDGF/p75-dependent DNA integration. TR-FRET IN-LEDGF/p75 DNA integration, Eu/Cy5. inhibition, % at 3.7 µM. 370,000 tested, 0.64% active. AID 743269;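 active means inhibition above the screen-wide mean plus 3 SD, cut at about 13% in these data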;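 further: signal is the Cy5 over europium emission ratio at 671 and 618 nm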
# RBBP9 inh: inhibitors of human serine hydrolase RBBP9; O75884; recombinant RBBP9, FP-Rh probe fluorescence polarization; inhibition, % at 7.94 µM; 220,000 tested, 0.2% active; AID 1515;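 active means inhibition above the campaign mean of all tested compounds plus 3 SD, cut at about 14% in these data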
# Target sequence (O75884 whole entry, looked up): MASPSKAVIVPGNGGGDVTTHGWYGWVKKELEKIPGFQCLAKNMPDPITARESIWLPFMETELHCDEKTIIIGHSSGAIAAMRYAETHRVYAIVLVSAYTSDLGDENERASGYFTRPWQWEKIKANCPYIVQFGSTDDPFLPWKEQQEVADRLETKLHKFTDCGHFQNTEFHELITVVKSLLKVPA
#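 Assay system: recombinant human RBBP9; Reagent: Serine-hydrolase probe FP-Rh, 375 nM pre-mixing; Doses: 7.94 µM single dose, 0.794% DMSO; Incubation: 30 min then 45 min, 25 °C; Detection: fluorescence polarization (mP), excitation 525 nm, emission 598 nm; Evaluation: percent inhibition from mP, scaled between DMSO and no-protein wells.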
# MBD2 DNA inh: blocks human MBD2 binding to methylated DNA | Q9UBB5 | AID 686964 | TR-FRET, MBD2 binding to methylated oligonucleotide | inhibition, % at 4.4 µM | 370,000 tested, 0.31% active; in the data active means inhibition above about 13%
# UHRF1 binding: blocks human UHRF1 binding to methylated DNA | Q96T88 | UHRF1 binding to methylated oligo, TR-FRET | inhibition, % at 4.4 µM | 370,000 tested, 0.75% active | AID 687016;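 further: UHRF1 SRA domain binding a hemimethylated CpG hairpin DNA probe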
# ABHD5 PLIN5 PPI: blocks binding of human ABHD5 to perilipin-5; Split G. princeps luciferase complementation, luminescence, 4 h; inhibition, % at 4 µM; Q00G26+Q8WTS1; 360,000 tested, 0.78% active; AID 602281;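 active means inhibition above the mean inhibition across every tested compound plus 3 SD, cut at about 22% in these data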
# UHRF1 ctr MBD2: inhibits human UHRF1 binding to methylated oligonucleotide, MBD2 counter-screen; 1,000 tested, 25% active; TR-FRET; shares compounds with MBD2 DNA inh; inhibition, % at 4.4 µM;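 further: UHRF1 SRA domain binding a labeled hemimethylated CpG hairpin DNA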
# MBD2 DBD conf: MBD2-DBD methyl-DNA binding inhibition, TR-FRET confirmation | 1,000 tested, 26% active | AID 720531 | TR-FRET MBD2-DBD binding to methylated oligonucleotide | inhibition, % at 4.4 µM | shares compounds with MBD2 DNA inh; in the data active means inhibition above about 14%
# Hits are given with their value; i = inactive; nt = not tested or not shown. Unless noted, no stated cut-off is given here; in the data, active means inhibition above about 21%; inactive means the rest.
SMILES,PRMT1 inh,LEDGF integ inh,RBBP9 inh,MBD2 DNA inh,UHRF1 binding,ABHD5 PLIN5 PPI,UHRF1 ctr MBD2,MBD2 DBD conf
O=C1c2ccccc2-c2cccnc21,i,i,nt,16,i,i,i,i
O=C(NC1CC1)C(=O)c1c[nH]c2ccccc12,i,i,nt,i,i,i,nt,nt
Cc1cc2[nH]c3c4ccccc4nc(C)c3c2cc1C,i,i,nt,17,i,i,i,33
COc1cc(OC)c(-c2c3cc(O)c(=O)cc-3oc3cc(O)c(O)cc23)cc1OC,23.6,83.8,i,15.2,i,i,i,i
Cc1c(C(=O)Nc2cccc(F)c2)cnn1-c1ccccc1,i,i,nt,13.2,i,i,i,i
CCCC1CCC2(CCCN2CCOC(=O)Nc2ccc(Br)cc2)CC1 (stereo not drawn),i,i,nt,i,i,nt,nt,nt
CC(C)(C)C(=O)OC12CCCN(C1)/C(=C/c1ccccc1)C2 (stereo not drawn),i,i,nt,i,i,nt,nt,nt
O=C(Nc1c[nH]c(=O)[nH]c1=O)c1cc([N+](=O)[O-])cc([N+](=O)[O-])c1,i,i,nt,29.3,i,i,i,i
COc1ccc(C2C(C(=O)N3CCOCC3)CC(=O)N2c2ccc(OC)cc2)cc1 (stereo not drawn),i,i,nt,i,i,nt,nt,nt
CC(C)Oc1ccc2nnnn2n1,i,i,i,14,22,i,i,i
Cc1cc(C2C(C#N)=C(N)OC3=C2C(=O)CCC3)c(C)s1 (stereo not drawn),i,i,i,i,i,i,nt,nt
CCN(CC)C(=O)c1ccc2sc([C@H]3C[C@H](O)[C@@H](CO)O3)nc2c1,i,i,nt,21.1,i,i,i,i
Cc1ccc(CN2C(=O)C3CCCN3c3ncccc32)cc1 (stereo not drawn),i,i,nt,52,i,i,i,i
C=CCN1[C@H](Cc2ccccc2)COc2cc(N3CCSCC3)ccc2S1(=O)=O,i,i,nt,i,i,nt,nt,nt
Clc1ccc(CN2CCN(N=Cc3ccncc3)CC2)cc1,i,i,nt,i,i,nt,nt,nt
O=C(O)CCCN1C(=O)/C(=C\c2ccccc2OCc2ccccc2)SC1=S,i,i,nt,i,i,i,nt,nt
O=C(C1COc2ccccc2O1)N1CCOCC1 (stereo not drawn),i,i,i,13.5,i,i,i,i
O=C1CN=C(Nc2ccccc2)N1Cc1cccs1,i,i,i,35,i,i,i,i
CCN(CC)CCOc1ccc(Br)cc1,i,i,i,i,i,i,nt,nt
COc1cccc(NC(=O)CN(C)C(=O)c2cc3c(s2)CCC3)c1,i,i,nt,27.1,55.3,nt,30.4,25.8
CNC(=S)N(Cc1cc2cc(OC)c(OC)cc2[nH]c1=O)C1CCCC1,i,i,i,20,i,i,i,i
Clc1ccc2c(c1)-c1ccccc1C1=NCCN12,i,i,nt,22,i,i,i,42
COc1cc(NC(=O)CSc2nc(C)cc(=O)[nH]2)cc(OC)c1,i,i,nt,i,i,nt,nt,nt
Cc1c(C(=O)Nc2ccccc2)cnn1-c1ccccc1,i,i,nt,i,i,i,nt,nt
Cc1ccc(S(=O)(=O)NCC2CCC(C(=O)NCc3ccc4c(c3)OCO4)CC2)cc1 (stereo not drawn),i,i,i,i,i,i,nt,nt
SMILES,PRMT1 inh,LEDGF integ inh,RBBP9 inh,MBD2 DNA inh,UHRF1 binding,ABHD5 PLIN5 PPI,UHRF1 ctr MBD2,MBD2 DBD conf
O=C(OCC#CCSc1nnc(-c2cccc3ccccc23)o1)c1ccsc1,i,i,nt,i,i,nt,nt,nt
CCOC(=O)C(N)CSC1CC(=O)N(c2ccc(C(=O)OC)cc2)C1=O (stereo not drawn),i,i,i,i,i,i,nt,nt
CC(C)C[C@H](NC(=O)C1CC1)C(=O)N1CCC[C@H]1C(=O)NCc1ccccc1,i,i,nt,i,i,nt,nt,nt
C#CCOCCOCCOCCNc1nc(N2CCN(C(=O)[C@H](CO)n3cc([C@@H](N)C(C)C)nn3)CC2)nc(N2CCN(C(=O)[C@H](CO)n3cc([C@@H](N)C(C)C)nn3)CC2)n1,i,i,nt,15.0,22.0,i,i,i
O=C(O)c1ccccc1C(=O)Nc1ccc(S(=O)(=O)Nc2nccs2)cc1,24.3,i,nt,19.0,i,i,i,i
O=C(NC1CC1)C1CCN(S(=O)(=O)c2ccc(Cl)c([N+](=O)[O-])c2)CC1,i,i,nt,35,i,i,i,i
COC(=O)c1cc2c(c3c4cc(OC)ccc4n(S(=O)(=O)c4cccc(C)c4)c13)C(=O)N(C)C2,i,i,nt,i,i,nt,nt,nt
O=C(N=Nc1c(O)n(Cc2ccccc2)c2ccccc12)c1ccc(O)cc1,i,i,i,41,i,i,i,i
CNc1c2cccc(C)c2nc2c(C(=O)NCCN(C)C)cccc12,i,i,nt,91,61,i,55,103
CCCC1CCC2(CC1)CCC2OC(=O)Nc1ccc(F)cc1 (stereo not drawn),i,i,nt,i,i,nt,nt,nt
O=c1[nH]cnc2c1ncn2[C@H]1CC[C@@H](CO)O1,i,i,i,38.0,22.7,i,i,i
Cc1c(C)n(Cc2ccc(-c3ccccc3C(=O)O)cc2)c2ccc(C(=O)N[C@@H](C)c3ccc(Br)cc3)cc12,i,i,nt,i,i,nt,nt,nt
COc1ccccc1CNc1ccc2nnc(CCNC(=O)c3ccccc3)n2n1,i,i,i,i,i,i,nt,nt
O=C(NC1CC1c1ccccc1)N1CCC(c2nc3ccc(Cl)cc3[nH]2)CC1 (stereo not drawn),i,i,nt,i,i,nt,nt,nt
Cn1cc(CCOCc2ccccc2)c2ccccc21,i,i,nt,i,i,nt,nt,nt
COC(CNC(=O)c1cn(C)c2ccc(S(=O)(=O)N(C)C3CCCCC3)cc2c1=O)OC,i,i,nt,25.8,i,i,i,i
O=C(NCCCN1CCCC1=O)Nc1ccc(Cl)cc1,i,i,i,13.9,i,i,i,i
C#CCNC(=O)C[C@H]1C[C@@]2(C(=O)OC)C(=C[C@H](C(C)C)O[C@@H]2C2CC2)N(CCCCCCCC)C1=O,i,i,nt,i,i,nt,nt,nt
COc1ccc(NC(=O)CSc2nc3[nH]ncc3c(=O)n2-c2ccccc2OC)cc1OC,i,i,i,17,26,i,i,i
CC(C)Oc1ccc(C(CCNCc2ccc(O)cc2)c2ccccc2)cc1 (stereo not drawn),i,i,nt,65.2,i,i,i,i
CCN(CC)CCNC(=O)C1c2cc(OC)c(OC)cc2C(=O)N(C)C1c1cccs1 (stereo not drawn),i,i,i,42.3,i,i,i,i

# Screening data as filed in PubChem.
